One may read the IC50 as the concentration that inhibits the measured activity by half.

Active and inactive are the calls of the source. The rule behind the calls is not given here.

The test system of one assay is HeLa. Put plainly: Cytotoxicity against human HeLa cells assessed as cell growth inhibition after 24 hrs by MTT assay. The class given is functional, cell-based. In short, it runs like this: (§1)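 Cells seeded 24 h in RPMI 1640 + 10% FBS. RWPE-1 was kept in K-SFM with bovine pituitary extract and EGF. Cells then exposed to compounds for 24 h at 37 °C, 5% CO2, with DMSO vehicle and docetaxel as positive control. MTT added for 4 h, absorbance read at 570 nm. Triplicate runs, IC50 reported as mean of three experiments.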

Assay [1] concerns PC-3. The assay can be described thus: Cytotoxicity against human PC3 cells assessed as cell growth inhibition after 24 hrs by MTT assay. The class given is functional, cell-based. Particulars: PC-3, 24 h. In short, it runs like this:
as §1
On the technique in general: Tetrazolium dyes change colour on reduction, which living cells bring about.

For the next assay, the system named is MCF7. The assay can be described thus: Cytotoxicity against human MCF7 cells assessed as cell growth inhibition after 24 hrs by MTT assay. In kind it is functional, cell-based. Particulars: MCF7, 24 h. The essentials: as §1
The test system of assay [2] is PC-3. Put plainly: Induction of cell cycle arrest in human PC3 cells assessed as accumulation in G0/G1 phase at 1 uM after 24 hrs by […]propidium iodide based flow cytometric analysis (reference value: 43.5 to 62.5 %). In kind it is functional. In general terms: A flow cytometer gives signals particle by particle.
Assay [3] relates to PC-3. Put plainly: Induction of cell cycle arrest in human PC3 cells assessed as accumulation in S phase at 1 uM after 24 hrs by […]propidium iodide based flow cytometric analysis (reference value: 21 to 31.6 %). The class given is functional.
The subject of assay [4] is PC-3. Put plainly: Induction of cell cycle arrest in human PC3 cells assessed as accumulation in S phase at 2 uM after 24 hrs by […]propidium iodide based flow cytometric analysis (reference value: 21 to 31.6 %). In kind it is functional.
The test system of assay [5] is PC-3. Put plainly: Induction of apoptosis in human PC3 cells assessed as viable cells at 0.5 uM after 24 hrs by Annexin V-FITC/propidium iodide based flow cytometric analysis (reference value: 95.4 %). The class given is functional. Particulars: PC-3, 24 h, read-out: Activity. In short, it runs like this:
(§2)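 PC3 cells exposed to 0.5, 1 or 2 μM for 24 h, then stained with Annexin V-FITC and PI and analyzed by FACSCalibur flow cytometry. Populations assigned as necrotic (Annexin V−/PI+), late apoptotic (double positive), normal (Annexin V−/PI−) and early apoptotic (Annexin V+/PI−). DMSO vehicle control.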

Assay [6] has as its system PC-3. Put plainly: Induction of apoptosis in human PC3 cells assessed as early apoptotic cells at 1 uM after 24 hrs by Annexin V-FITC/propidium iodide based flow cytometric analysis (reference value: 2.3 %). In kind it is functional. The essentials:
as §2

For assay [7], the system named is PC-3. Put plainly: Induction of apoptosis in human PC3 cells assessed as late apoptotic cells at 1 uM after 24 hrs by Annexin V-FITC/propidium iodide based flow cytometric analysis (reference value: 1.1 %). In kind it is functional. In short, it runs like this: as §2
In assay [8] the test system is PC-3. Put plainly: Induction of apoptosis in human PC3 cells assessed as necrotic cells at 1 uM after 24 hrs by Annexin V-FITC/propidium iodide based flow cytometric analysis (reference value: 1.1 %). In kind it is functional. The essentials:
as §2

Assay [9] deals with PC-3. The assay can be described thus: Induction of apoptosis in human PC3 cells assessed as early apoptotic cells at 2 uM after 24 hrs by Annexin V-FITC/propidium iodide based flow cytometric analysis (reference value: 2.3 %). In kind it is functional. The essentials: as §2
For assay [10], the system named is PC-3. Put plainly: Induction of cytoplasmic vacuolation in human PC3 cells assessed as formation of small vacuoles at 1 uM after 4 hrs by phase-contrast microscopic analysis. In kind it is functional, cell-based. In short, it runs like this:
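PC3 cells in RPMI 1640 with 10% FBS at 37 °C, 5% CO2, treated with 1 μM agent for 0−24 h; DMSO vehicle control. Vacuole appearance, size and number followed over time by phase-contrast microscopy at constant magnification.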

Assay [11] relates to PC-3. Put plainly: Induction of ER stress in human PC3 cells assessed as activation of XBPI mRNA incubated for 22 hrs after ER stress inhibitor 4-PBA exposure for 2 hrs by Western blot analysis. The class given is functional, cell-based. In short, it runs like this: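 PC3 cells pretreated 2 h with 4-PBA (100 μM), then compound added for a further 22 h. Viability measured by MTT. GRP78 assessed by Western blot, along with XBP1 mRNA splicing analysis. Morphology by phase contrast.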
(In general: Immunoblotting shows a protein as a band on a membrane.)

The test system of assay [12] is PC-3. The assay can be described thus: Cytotoxicity in human PC3 cells assessed as reduction in cell viability after 24 hrs in presence of CHX by MTT assay. In kind it is functional, cell-based. In short, it runs like this: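 PC3 cells pretreated with 10 μM actinomycin D or 5 μM cycloheximide, then treated with compound for 24 h. Viability by MTT at 570 nm. Vacuolation imaged by phase-contrast microscopy.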

The test system of assay [13] is PC-3. The assay can be described thus: Induction of vacuolization in human PC3 cells in presence of CHX after 24 hrs by phase-contrast microscopic analysis. In kind it is functional, cell-based. The essentials:
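PC3 cells pretreated with 10 μM actinomycin D or 5 μM cycloheximide, then treated with agent for 24 h. Vacuolization imaged by phase-contrast microscopy; viability by MTT.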

Assay [14] deals with PC-3. The assay can be described thus: Induction of autophagy in human PC3 cells assessed as conversion of LC3B1 to LC3B2 after 24 hrs by Western blot analysis. In kind it is functional, cell-based. In short, it runs like this: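 PC3 cells in RPMI 1640 with 10% FBS, treated with compound for timed intervals. DMSO vehicle control. Lysis in RIPA buffer, 40 μg protein per lane on SDS-PAGE, transfer to nitrocellulose. Primary antibodies overnight at 4 °C, HRP-secondary 45 min, ECL detection. GAPDH or β-actin used as loading control.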

The subject of assay [15] is PC-3. Put plainly: Induction of fusion of autophagosomes with lysosomes in human PC3 cells transfected with mRFP-GFP-LC3 at 1 uM after 8 hrs by fluorescence microscopic analysis. The class given is functional, cell-based. In short, it runs like this: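 PC3 cells transfected with an mRFP-GFP-LC3 reporter plasmid, then treated 8 h with 1 μM test agent or 0.5 μM rapamycin (autophagy inducer). Imaged by confocal fluorescence microscopy: yellow puncta (overlapping red/green) scored as autophagosomes, red-only puncta as autolysosomes, since GFP is quenched in acidic lysosomes.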

For assay [16], the system named is PC-3. The assay can be described thus: Cytotoxicity against human PC3 cells assessed as reduction in cell viability at 1 uM after 24 hrs in presence of […] inhibitor E-64d by MTT assay. In kind it is functional, cell-based. In short, it runs like this:
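PC3 cells pretreated with autophagy inhibitor 3-MA or E64d, then given 1 μM compound for 24 h. Viability measured by MTT (4 h, 570 nm). Morphology checked by phase-contrast microscopy.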

For assay [17], the system named is PC-3. The assay can be described thus: Induction of autophagy in human PC3 cells transfected with LC3-targeting siRNA assessed as vacuole formation at 1 uM after 24 hrs by phase-contrast microscopic analysis. In kind it is functional, cell-based. The essentials: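 PC3 cells plated at 20−30% confluency, then transfected 24 h later with 50 nM LC3-targeting or scrambled siRNA by lipofection. After 48 h they were exposed to 1 μM agent for a further 24 h, followed by phase-contrast imaging and Western blotting.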

A further assay deals with PC-3M. The assay can be described thus: Antitumor activity against human PC3M-lluc-C6 cells xenografted in athymic Balb/c mouse assessed as decrease in tumor burden by measuring photon intensity at 15 mg/kg, ip measured on day 9 by bioluminescence method (reference value: 6.501 x 10^9 photons/s/cm2). In kind it is functional.
Assay [18] relates to PC-3. The assay can be described thus: Induction of apoptosis in human in human PC3 cells assessed as reduction in cell viability in presence of caspase inhibitor by MTT assay.

Turning to `Cc1cc(C)cc(COc2cc3c(cc2OCc2cc(C)cc(C)c2)[C@@H]2C[C@H](O)C[C@@H](C)N2CC3)c1` (racemic), the IC50 in the assay with HeLa turned out to be 1650 nM; in the assay with PC-3 [1], 660 nM; in the assay on MCF7, 510 nM. For the same compound, the Activity is reported as 65.1 - 78% in the assay on PC-3 [2]; 10.1 - 20.4% in the assay with PC-3 [3]; 6.38 - 9.05% in the assay on PC-3 [4]; 5.9% with PC-3 [6]; 2.6% in the assay with PC-3 [7]; 1.6% with PC-3 [8]. Besides, the Activity with PC-3 [9] is 20.5%; in the assay on PC-3M, 2.45 ×10⁹ /s/cm2. Moreover, in the assay with PC-3 [5], the viability at 0.5 µM stood at 95.3%. Also, the outcome in the assay on PC-3 [10] and in the assay with PC-3 [14] was Active. In addition, the result in the assay on PC-3 [11], in the assay with PC-3 [12], with PC-3 [13], in the assay on PC-3 [15], in the assay with PC-3 [16] and in the assay with PC-3 [17] was inactive. The result in the assay with PC-3 [18] was inactive.

The values above are taken from ChEMBL document CHEMBL4425094, “Novel Benzo[a]quinolizidine Analogs Induce Cancer Cell Death through Paraptosis and Apoptosis” (J Med Chem, 2016).
